The Kd is the equilibrium constant for the complex coming apart. Low readings indicate a tighter complex, high ones a looser complex. By IC50 is commonly meant the concentration needed to halve the response being measured.

Here are results for 50 compounds from ChEMBL document CHEMBL3232920, “Targeting carnitine biosynthesis: discovery of new inhibitors against γ-butyrobetaine hydroxylase” (J Med Chem, 2014).

For the first test, the target named is T1, Gamma-butyrobetaine dioxygenase (Homo sapiens, UniProt O75936).
T1 sequence (O75936 whole entry): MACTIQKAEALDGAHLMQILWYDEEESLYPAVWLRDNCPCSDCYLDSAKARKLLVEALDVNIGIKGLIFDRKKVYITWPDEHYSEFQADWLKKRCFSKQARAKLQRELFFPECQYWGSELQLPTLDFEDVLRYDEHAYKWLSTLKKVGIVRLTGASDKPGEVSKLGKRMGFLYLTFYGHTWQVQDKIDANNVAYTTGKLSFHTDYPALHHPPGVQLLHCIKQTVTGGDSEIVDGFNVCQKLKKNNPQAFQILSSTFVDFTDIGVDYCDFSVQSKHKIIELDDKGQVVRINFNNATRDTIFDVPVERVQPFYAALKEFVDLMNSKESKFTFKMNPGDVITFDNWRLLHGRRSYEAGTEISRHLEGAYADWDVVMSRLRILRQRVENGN
In words: Binding affinity to purified human BBOX by isothermal titration calorimetry analysis. The method, boiled down: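 Human BBOX, purified and dialyzed, in 50 mM HEPES pH 7.4 with 100 mM KCl; cofactors and ligands dissolved in the same dialysate. N-oxalylglycine replaced 2-oxoglutarate and Ni(II) replaced Fe(II). Enzyme 26–75 μM per subunit. ITC at 25 °C: 0.2 μL first injection (discarded), then 19 × 2.0 μL. Dilution heats subtracted, low-c fitting, ≥3 repeats.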
For orientation: Isothermal titration calorimetry measures the heat released or taken up as one component is titrated into another.
`CN(CCC(=O)[O-])[N+](C)(C)C` displayed a Kd of 9.3 µM.
`CC(CCC(=O)[O-])[N+](C)(C)C` (stereo not given) displayed a Kd of 4.1 µM.

The next test addresses T2, Gamma-butyrobetaine dioxygenase (Homo sapiens) (UniProt O75936).
T2 sequence (whole entry): T1 sequence (O75936 whole entry)
In words: Ratio of mildronate IC50 to compound IC50 for human recombinant BBOX.
As for `C=C[N+](C)(C)NCCC(=O)[O-]`, the Ratio IC50 was determined as 9.
`CN(CCC(=O)[O-])[N+](C)(C)C`: the Ratio IC50 turned out to be 3.
On to `CC(CCC(=O)[O-])[N+](C)(C)C` (stereo not given), for which the Ratio IC50 came out at 3.

In the next test the target is T1, Gamma-butyrobetaine dioxygenase. Put plainly: Inhibition of human recombinant BBOX expressed in Saccharomyces cerevisiae AH22 assessed as formation of carnitine from gamma-butyrobetaine preincubated for 15 mins measured after 30 mins by UPLC-MS/MS analysis. The method, boiled down: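 His-tagged BBOX purified by Ni affinity, desalting and Mono Q; tag cut with TEV. Assay (0.2 mL) held 20 mM K phosphate pH 7.0, 20 mM KCl, 3 mM 2-oxoglutarate, 0.25 mM Fe(II), 10 mM ascorbate, catalase and 0.6 μg enzyme. Screen at 100 or 1000 μM, then 6–8 concentrations. GBB 200 μM added after preincubation, 37 °C; stopped with cold acetonitrile/methanol. Logistic-fit IC50, mean ± SD of three experiments.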
For the compound `C=C[N+](C)(C)CCCC(=O)[O-]`, the IC50 was determined as 127 µM.
Regarding `C=C[N+](C)(C)NCCC(=O)[O-]`, the IC50 was found to be 6.8 µM.
The same measure, in the same setting: the figure for `C[N+](C)(C)CC(Cl)CC(=O)O` (stereo not given) is 459 µM; for `C#CC[N+](C)(C)CCCC(=O)[O-]` it is 1.4 µM; for `C[N+](C)(C)C/C=C/C(=O)[O-]` it is 3.8 µM.
Turning to `O=C(O)CCCN1CCCC1`, the IC50 was determined as 1000 µM.
The same measure, in the same setting: the result for `CC[N+](C)(CC)CCCC(=O)[O-]` reads 100 µM; that for `CC[N+](C)(CC)NCCC(=O)O`, greater than 1000 µM; that for `C[N+](C)(CCCC(=O)[O-])C1CC1`, 2.1 µM.
With `C[N+](C)(CBr)CCCC(=O)[O-]`, the IC50 was greater than 1000 µM.
For the compound `CC[N+](C)(C)CCCS(=O)(=O)[O-]` [ETHYL DIMETHYL AMMONIO PROPANE SULFONATE], the IC50 is 6.7 µM.
The same measure, in the same setting: the result for `CCN(CCC(=O)[O-])[N+](C)(C)C` reads 2.8 µM.
`CC[N+](C)(C)N(C)CCC(=O)[O-]`: the IC50 was found to be 7.2 µM.
Same read-out and setting: the figure for `CN(CCC(=O)[O-])[N+](C)(C)C` is 0.09 µM.
Regarding `C[N+](C)(CCCC(=O)[O-])C1CCC1`, the IC50 was found to be 0.81 µM.
On the same count and under the same terms, the result for `CCCC[N+](C)(C)CCCC(=O)[O-]` reads greater than 1000 µM; that for `C[N+](C)(C)CCCS(=O)(=O)[O-]`, 1.7 µM; that for `C#CC[N+](C)(C)NCCC(=O)O`, 24 µM.
On the same count and under the same terms, the figure for `C[N+](C)(CCO)CCCC(=O)[O-]` is 1000 µM; for `C[N+]1(CCCC(=O)O)CCCC1` it is 0.49 µM; for `C[N+](C)(CCCC(=O)[O-])CC1CCC1` it is greater than 1000 µM.
On the same count and under the same terms, the figure for `C[N+](C)(CCCC(=O)[O-])Cc1ccccc1` is greater than 1000 µM; for `CCC[N+](C)(C)N(C)CCC(=O)[O-]` it is 3.1 µM; for `CC[N+](C)(C)CCC[PH](=O)[O-]` it is 0.53 µM.
On to `C[N+](C)(C)CCCCC(=O)[O-]`, for which the IC50 was greater than 1000 µM.
Same read-out and setting: the figure for `C[N+](C)(CCCC(=O)[O-])C1CCCC1` is greater than 1000 µM.
Consider `C[N+](C)(CCl)CCCC(=O)[O-]`, for which the IC50 turned out to be 268 µM.
For the compound `C=CC[N+](C)(C)CCCC(=O)[O-]`, the IC50 was 2.7 µM.
The same measure, in the same setting: the result for `C[N+](C)(CCO)NCCC(=O)[O-]` reads 1000 µM.
Take `C=CC[N+](C)(C)NCCC(=O)[O-]`: the IC50 was found to be 119 µM.
Regarding `CC(CCC(=O)[O-])[N+](C)(C)C` (stereo not given), the IC50 turned out to be 343 µM.
Turning to `CC[N+](C)(C)CCCC(=O)[O-]`, the IC50 turned out to be 3.3 µM.
On the same count and under the same terms, the result for `C[N+](C)(C)CCCP(=O)(O)O` reads 0.1 µM; that for `C[S+](C)CCCC(=O)[O-]`, 388 µM.
On the same count and under the same terms, the result for `CC(C)[N+](C)(C)CCCC(=O)[O-]` reads 5.7 µM.
`C[N+](C)(C)NCCS(=O)(=O)[O-]`: the IC50 is 87 µM.
On to `CC[N+](C)(C)NCCC(=O)[O-]`, for which the IC50 amounted to 140 µM.
Same read-out and setting: the result for `CC(C)[N+](C)(C)NCCC(=O)[O-]` reads greater than 1000 µM; that for `C[N+](C)(CI)CCCC(=O)[O-]`, 1000 µM; that for `C[N+](C)(C)CCC[PH](=O)[O-]`, 0.52 µM.
For `COC[N+](C)(C)CCCC(=O)[O-]`, the IC50 was greater than 1000 µM.
Same read-out and setting: the figure for `C[N+](C)(CCF)CCCC(=O)O` is 0.61 µM; for `C[N+](C)(CCCl)NCCC(=O)O` it is 10.2 µM; for `CCC[N+](C)(C)CCCC(=O)[O-]` it is greater than 1000 µM.
On to `C[N+](C)(C)NCCP(=O)(O)O`, for which the IC50 was determined as 117 µM.
Regarding `C[N+](C)(CCCC(=O)[O-])CC1CC1`, the IC50 is greater than 1000 µM.
As for `C[N+](C)(CCN)NCCC(=O)[O-]`, the IC50 is greater than 1000 µM.
On the same count and under the same terms, the result for `C[N+](C)(C)CCCc1nnn[nH]1` reads greater than 1000 µM.
The same measure, in the same setting: the result for `C[N+](C)(C)C1CCCC(C(=O)[O-])C1` (stereo not given) reads greater than 1000 µM; that for `C[N+](C)(CCCl)CCCC(=O)O`, 0.26 µM.
